Reference: ChEMBL document CHEMBL1136609, “An adjustable release rate linking strategy for cytotoxin-peptide conjugates” (Bioorg Med Chem Lett, 2003)

Key:
IMR-32 = assay: Cytotoxic activity against human neuroblastoma IMR32 cells; format: functional, cell-based
Summary of the method: (§1)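 Human neuroblastoma IMR-32 cells (somatostatin receptor/SSTR2 over-expressing) exposed to a range of compound concentrations for 3 days, in quadruplicate; viability read by MTT assay; IC50 taken from dose-response curves.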

[1] = Half-life in rat serum; format: ADME, organism-based
Summary of the method: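 Compounds incubated at 37°C in fresh rat serum; aliquots removed at several time points and analysed by HPLC to estimate half-life.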

Rattus norvegicus [2] = organism: Rattus norvegicus; assay: Inhibitory activity against GHRH-stimulated GH release from monolayer cultures of rat pituitary cells; format: functional, cell-based; settings: Pituitary gland cell
Summary of the method: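 Monolayer cultures of rat pituitary cells stimulated with GHRH; agonist potency measured as inhibition of GH release, expressed as IC50.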

Somatostatin receptor = assay: Cytotoxic activity against human neuroblastoma IMR32 cells which over-express somatostatin receptors; format: functional, cell-based; settings: imr-32; summary of the method: as §1
[3] = Half-life in phosphate buffer; format: ADME
Summary of the method: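 Incubated in 0.1 M phosphate buffer at 37°C; aliquots taken at various time points and analysed by HPLC to give half-life. The experiment ran for 50 h.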

Rattus norvegicus [4] = organism: Rattus norvegicus; assay: Inhibitory activity against GHRH-stimulated GH release from monolayer cultures of rat pituitary cells; na is not active; format: functional, cell-based; settings: pituitary gland cell

Compound | IC50 (IMR-32) [nM] | half-life [1] [h] | IC50 (Rattus norvegicus [2]) [nM] | IC50 (Somatostatin receptor) [nM] | half-life [3] [h] | IC50 (Rattus norvegicus [4])
CCCC[C@H](NC(=O)[C@@H](CO)NC(=O)CN(CCN)C(=O)O[C@]1(CC)C(=O)OCc2c1cc1n(c2=O)Cc2cc3ccccc3nc2-1)C(=O)N[C@H](Cc1ccc(O)cc1)C(=O)N[C@H](CO)C(=O)N[C@@H]1CSSC[C@H](C(=O)N[C@H](C(N)=O)[C@@H](C)O)NC(=O)[C@H]([C@@H](C)O)NC(=O)[C@H](CCCN)NC(=O)[C@@H](Cc2c[nH]c3ccccc23)NC(=O)[C@H](Cc2ccccc2)NC1=O | 374 | 106 | 0.32 |  |  | 
CCCC[C@H](NC(=O)[C@@H](CO)NC(=O)CN(CCN)C(=O)Oc1cc(/C=C\c2cc(OC)c(OC)c(OC)c2)ccc1OC)C(=O)N[C@H](Cc1ccc(O)cc1)C(=O)N[C@H](CO)C(=O)N[C@@H]1CSSC[C@H](C(=O)N[C@H](C(N)=O)[C@@H](C)O)NC(=O)[C@H]([C@@H](C)O)NC(=O)[C@H](CCCN)NC(=O)[C@@H](Cc2c[nH]c3ccccc23)NC(=O)[C@H](Cc2ccccc2)NC1=O |  | 4 | 0.31 | 2.79 | 31 | 
CCCC[C@H](NC(=O)[C@@H](CO)NC(=O)CN(CCO)C(=O)O[C@]1(CC)C(=O)OCc2c1cc1n(c2=O)Cc2cc3ccccc3nc2-1)C(=O)N[C@H](Cc1ccc(O)cc1)C(=O)N[C@H](CO)C(=O)N[C@@H]1CSSC[C@H](C(=O)N[C@H](C(N)=O)[C@@H](C)O)NC(=O)[C@H]([C@@H](C)O)NC(=O)[C@H](CCCN)NC(=O)[C@@H](Cc2c[nH]c3ccccc23)NC(=O)[C@H](Cc2ccccc2)NC1=O |  |  | 0.49 | > 1000 |  | 
CCCC[C@H](NC(=O)[C@@H](CO)NC(=O)CN(CCNC)C(=O)O[C@]1(CC)C(=O)OCc2c1cc1n(c2=O)Cc2cc3ccccc3nc2-1)C(=O)N[C@H](Cc1ccc(O)cc1)C(=O)N[C@H](CO)C(=O)N[C@@H]1CSSC[C@H](C(=O)N[C@H](C(N)=O)[C@@H](C)O)NC(=O)[C@H]([C@@H](C)O)NC(=O)[C@H](CCCN)NC(=O)[C@@H](Cc2c[nH]c3ccccc23)NC(=O)[C@H](Cc2ccccc2)NC1=O |  | 18 | 0.27 | 54.2 | 123 | 
CCCC[C@H](NC(=O)[C@@H](CO)NC(=O)CN(CCN(C)C)C(=O)O[C@]1(CC)C(=O)OCc2c1cc1n(c2=O)Cc2cc3ccccc3nc2-1)C(=O)N[C@H](Cc1ccc(O)cc1)C(=O)N[C@H](CO)C(=O)N[C@@H]1CSSC[C@H](C(=O)N[C@H](C(N)=O)[C@@H](C)O)NC(=O)[C@H]([C@@H](C)O)NC(=O)[C@H](CCCN)NC(=O)[C@@H](Cc2c[nH]c3ccccc23)NC(=O)[C@H](Cc2ccccc2)NC1=O |  | 59 | 0.3 | 571 |  | 
CCCC[C@H](NC(=O)[C@@H](CO)NC(=O)CN(CCCN)C(=O)O[C@]1(CC)C(=O)OCc2c1cc1n(c2=O)Cc2cc3ccccc3nc2-1)C(=O)N[C@H](Cc1ccc(O)cc1)C(=O)N[C@H](CO)C(=O)N[C@@H]1CSSC[C@H](C(=O)N[C@H](C(N)=O)[C@@H](C)O)NC(=O)[C@H]([C@@H](C)O)NC(=O)[C@H](CCCN)NC(=O)[C@@H](Cc2c[nH]c3ccccc23)NC(=O)[C@H](Cc2ccccc2)NC1=O |  | 72 | 0.26 | > 1000 |  | 
CC[C@@]1(O)C(=O)OCc2c1cc1n(c2=O)Cc2cc3ccccc3nc2-1 [CAMPTOTHECIN] |  |  |  | 2.21 |  | Not Active
